Test results as given in ChEMBL document CHEMBL1146037, “Design and discovery of a novel dipeptidyl-peptidase IV (CD26)-based prodrug approach” (J Med Chem, 2006).
The source made the active and inactive calls. No cut-off for these calls is given here.

system: MT4; assay: Antiviral activity against HIV2 assessed as inhibition of HIV2-induced cytopathicity in MT4 cells; type: functional, cell-based; conditions: not given
Summary of the method: (§1)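 CEM and MT-4 cell cultures infected with HIV-1 or HIV-2, with compounds diluted into culture medium from DMSO stocks. Antiviral activity is read at day 4 post-infection and reported as EC50.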

| Compound | Activity |
| --- | --- |
| Cc1cn(C2OC(CO[Si](C)(C)C(C)(C)C)C3(OS(=O)(=O)C=C3N)C2O[Si](C)(C)C(C)(C)C)c(=O)n(CCCNC(=O)[C@@H]2C[C@@H](O)CN2C(=O)[C@@H](N)C(C)C)c1=O (stereo partly specified) | inactive |
| Cc1cn(C2OC(CO[Si](C)(C)C(C)(C)C)C3(OS(=O)(=O)C=C3N)C2O[Si](C)(C)C(C)(C)C)c(=O)n(CCCNC(=O)[C@@H]2CCCN2C(=O)[C@@H](N)CCCCN)c1=O (stereo partly specified) | inactive |
| Cc1cn(C2OC(CO[Si](C)(C)C(C)(C)C)C3(OS(=O)(=O)C=C3N)C2O[Si](C)(C)C(C)(C)C)c(=O)n(CCCNC(=O)[C@@H]2CCCN2C(=O)[C@H](C)N)c1=O (stereo partly specified) | inactive |

biological target: T1, Dipeptidyl peptidase 4 (Homo sapiens, UniProt P27487); assay: Conversion of prodrug to parent drug NAP-TSAO-T catalyzed by CD26 after 24 hrs; type: ADME; design: concentration or dose not given beside the values; conditions: not given
T1 sequence (P27487 whole entry): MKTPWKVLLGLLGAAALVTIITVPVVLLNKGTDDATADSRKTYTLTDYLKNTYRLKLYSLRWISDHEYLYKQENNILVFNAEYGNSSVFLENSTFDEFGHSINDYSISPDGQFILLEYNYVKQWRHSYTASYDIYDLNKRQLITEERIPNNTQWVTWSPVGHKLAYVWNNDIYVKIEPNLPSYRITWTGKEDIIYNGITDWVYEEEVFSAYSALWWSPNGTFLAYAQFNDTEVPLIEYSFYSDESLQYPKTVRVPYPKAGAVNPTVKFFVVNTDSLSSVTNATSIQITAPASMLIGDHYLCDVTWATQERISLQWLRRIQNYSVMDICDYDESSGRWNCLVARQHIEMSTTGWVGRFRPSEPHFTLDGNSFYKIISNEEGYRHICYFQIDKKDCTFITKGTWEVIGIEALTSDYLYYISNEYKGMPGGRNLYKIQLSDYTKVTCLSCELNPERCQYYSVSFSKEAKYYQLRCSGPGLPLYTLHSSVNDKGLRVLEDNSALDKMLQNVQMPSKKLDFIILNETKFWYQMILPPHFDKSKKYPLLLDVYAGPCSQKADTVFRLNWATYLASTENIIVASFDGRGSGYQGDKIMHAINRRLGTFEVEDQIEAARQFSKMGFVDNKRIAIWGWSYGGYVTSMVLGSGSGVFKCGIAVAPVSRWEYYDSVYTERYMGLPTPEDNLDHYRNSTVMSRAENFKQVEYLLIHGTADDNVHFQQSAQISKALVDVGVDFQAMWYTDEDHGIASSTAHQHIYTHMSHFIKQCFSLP

| Compound | Activity |
| --- | --- |
| Cc1cn(C2OC(CO[Si](C)(C)C(C)(C)C)C3(OS(=O)(=O)C=C3N)C2O[Si](C)(C)C(C)(C)C)c(=O)n(CCCNC(=O)[C@@H]2C[C@@H](O)CN2C(=O)[C@@H](N)C(C)C)c1=O (stereo partly specified) | 43% |
| Cc1cn(C2OC(CO[Si](C)(C)C(C)(C)C)C3(OS(=O)(=O)C=C3N)C2O[Si](C)(C)C(C)(C)C)c(=O)n(CCCNC(=O)[C@@H]2CCCN2C(=O)[C@@H](N)CCCCN)c1=O (stereo partly specified) | 99% |
| Cc1cn(C2OC(CO[Si](C)(C)C(C)(C)C)C3(OS(=O)(=O)C=C3N)C2O[Si](C)(C)C(C)(C)C)c(=O)n(CCCNC(=O)[C@@H]2CCCN2C(=O)[C@H](C)N)c1=O (stereo partly specified) | 88% |

system: MT4; assay: Antiviral activity against HIV1 assessed as inhibition of HIV1-induced cytopathicity in MT4 cells; type: functional, cell-based; conditions: Homo sapiens; summary of the method: as §1

| Compound | EC50 |
| --- | --- |
| Cc1cn(C2OC(CO[Si](C)(C)C(C)(C)C)C3(OS(=O)(=O)C=C3N)C2O[Si](C)(C)C(C)(C)C)c(=O)n(CCCNC(=O)[C@@H]2C[C@@H](O)CN2C(=O)[C@@H](N)C(C)C)c1=O (stereo partly specified) | 0.41 µM |
| Cc1cn(C2OC(CO[Si](C)(C)C(C)(C)C)C3(OS(=O)(=O)C=C3N)C2O[Si](C)(C)C(C)(C)C)c(=O)n(CCCNC(=O)[C@@H]2CCCN2C(=O)[C@H](C)N)c1=O (stereo partly specified) | 0.3 µM |

biological target: T1, Dipeptidyl peptidase 4; assay: Conversion of prodrug to parent drug NAP-TSAO-T catalyzed by CD26 after 1 hr; type: ADME; design: concentration or dose not given beside the values; conditions: not given

| Compound | Activity |
| --- | --- |
| Cc1cn(C2OC(CO[Si](C)(C)C(C)(C)C)C3(OS(=O)(=O)C=C3N)C2O[Si](C)(C)C(C)(C)C)c(=O)n(CCCNC(=O)[C@@H]2C[C@@H](O)CN2C(=O)[C@@H](N)C(C)C)c1=O (stereo partly specified) | 4.1% |

biological target: T1, Dipeptidyl peptidase 4; assay: Conversion of prodrug to parent drug NAP-TSAO-T catalyzed by CD26 after 4 hrs; type: ADME; design: concentration or dose not given beside the values; conditions: not given

| Compound | Activity |
| --- | --- |
| Cc1cn(C2OC(CO[Si](C)(C)C(C)(C)C)C3(OS(=O)(=O)C=C3N)C2O[Si](C)(C)C(C)(C)C)c(=O)n(CCCNC(=O)[C@@H]2C[C@@H](O)CN2C(=O)[C@@H](N)C(C)C)c1=O (stereo partly specified) | 18% |
| Cc1cn(C2OC(CO[Si](C)(C)C(C)(C)C)C3(OS(=O)(=O)C=C3N)C2O[Si](C)(C)C(C)(C)C)c(=O)n(CCCNC(=O)[C@@H]2CCCN2C(=O)[C@@H](N)CCCCN)c1=O (stereo partly specified) | 85% |
| Cc1cn(C2OC(CO[Si](C)(C)C(C)(C)C)C3(OS(=O)(=O)C=C3N)C2O[Si](C)(C)C(C)(C)C)c(=O)n(CCCNC(=O)[C@@H]2CCCN2C(=O)[C@H](C)N)c1=O (stereo partly specified) | 81% |

system: CCRF-CEM; assay: Antiproliferative activity against human CEM cell line; type: functional; conditions: not given
Summary of the method: (§2)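 Cytostatic assay: compounds made up as DMSO stocks and diluted in culture medium. CC50 is the concentration that inhibits MT-4 or CEM cell proliferation by 50%.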

| Compound | CC50 |
| --- | --- |
| Cc1cn(C2OC(CO[Si](C)(C)C(C)(C)C)C3(OS(=O)(=O)C=C3N)C2O[Si](C)(C)C(C)(C)C)c(=O)n(CCCNC(=O)[C@@H]2C[C@@H](O)CN2C(=O)[C@@H](N)C(C)C)c1=O (stereo partly specified) | 15 µM |
| Cc1cn(C2OC(CO[Si](C)(C)C(C)(C)C)C3(OS(=O)(=O)C=C3N)C2O[Si](C)(C)C(C)(C)C)c(=O)n(CCCNC(=O)[C@@H]2CCCN2C(=O)[C@@H](N)CCCCN)c1=O (stereo partly specified) | 47 µM |
| Cc1cn(C2OC(CO[Si](C)(C)C(C)(C)C)C3(OS(=O)(=O)C=C3N)C2O[Si](C)(C)C(C)(C)C)c(=O)n(CCCNC(=O)[C@@H]2CCCN2C(=O)[C@H](C)N)c1=O (stereo partly specified) | 19 µM |

system: CCRF-CEM; assay: Antiviral activity against HIV1 assessed as inhibition of HIV1-induced cytopathicity in CEM cells; type: functional, cell-based; conditions: Homo sapiens; summary of the method: as §1

| Compound | EC50 |
| --- | --- |
| Cc1cn(C2OC(CO[Si](C)(C)C(C)(C)C)C3(OS(=O)(=O)C=C3N)C2O[Si](C)(C)C(C)(C)C)c(=O)n(CCCNC(=O)[C@@H]2C[C@@H](O)CN2C(=O)[C@@H](N)C(C)C)c1=O (stereo partly specified) | 0.4 µM |
| Cc1cn(C2OC(CO[Si](C)(C)C(C)(C)C)C3(OS(=O)(=O)C=C3N)C2O[Si](C)(C)C(C)(C)C)c(=O)n(CCCNC(=O)[C@@H]2CCCN2C(=O)[C@@H](N)CCCCN)c1=O (stereo partly specified) | 0.16 µM |
| Cc1cn(C2OC(CO[Si](C)(C)C(C)(C)C)C3(OS(=O)(=O)C=C3N)C2O[Si](C)(C)C(C)(C)C)c(=O)n(CCCNC(=O)[C@@H]2CCCN2C(=O)[C@H](C)N)c1=O (stereo partly specified) | 0.42 µM |

biological target: Human immunodeficiency virus type 1 reverse transcriptase (Human immunodeficiency virus 1, UniProt Q72547); assay: Inhibition of recombinant HIV1 reverse transcriptase; conditions: not given

| Compound | IC50 |
| --- | --- |
| Cc1cn(C2OC(CO[Si](C)(C)C(C)(C)C)C3(OS(=O)(=O)C=C3N)C2O[Si](C)(C)C(C)(C)C)c(=O)n(CCCNC(=O)[C@@H]2C[C@@H](O)CN2C(=O)[C@@H](N)C(C)C)c1=O (stereo partly specified) | 16 µM |
| Cc1cn(C2OC(CO[Si](C)(C)C(C)(C)C)C3(OS(=O)(=O)C=C3N)C2O[Si](C)(C)C(C)(C)C)c(=O)n(CCCNC(=O)[C@@H]2CCCN2C(=O)[C@@H](N)CCCCN)c1=O (stereo partly specified) | 4.7 µM |

system: MT4; assay: Antiproliferative activity against human MT4 cell line; type: functional; conditions: not given; summary of the method: as §2

| Compound | CC50 |
| --- | --- |
| Cc1cn(C2OC(CO[Si](C)(C)C(C)(C)C)C3(OS(=O)(=O)C=C3N)C2O[Si](C)(C)C(C)(C)C)c(=O)n(CCCNC(=O)[C@@H]2C[C@@H](O)CN2C(=O)[C@@H](N)C(C)C)c1=O (stereo partly specified) | 10 µM |
| Cc1cn(C2OC(CO[Si](C)(C)C(C)(C)C)C3(OS(=O)(=O)C=C3N)C2O[Si](C)(C)C(C)(C)C)c(=O)n(CCCNC(=O)[C@@H]2CCCN2C(=O)[C@@H](N)CCCCN)c1=O (stereo partly specified) | 87 µM |
| Cc1cn(C2OC(CO[Si](C)(C)C(C)(C)C)C3(OS(=O)(=O)C=C3N)C2O[Si](C)(C)C(C)(C)C)c(=O)n(CCCNC(=O)[C@@H]2CCCN2C(=O)[C@H](C)N)c1=O (stereo partly specified) | 20 µM |

system: CCRF-CEM; assay: Antiviral activity against HIV2 assessed as inhibition of HIV2-induced cytopathicity in CEM cells; type: functional, cell-based; conditions: not given; summary of the method: as §1

| Compound | Activity |
| --- | --- |
| Cc1cn(C2OC(CO[Si](C)(C)C(C)(C)C)C3(OS(=O)(=O)C=C3N)C2O[Si](C)(C)C(C)(C)C)c(=O)n(CCCNC(=O)[C@@H]2C[C@@H](O)CN2C(=O)[C@@H](N)C(C)C)c1=O (stereo partly specified) | inactive |
| Cc1cn(C2OC(CO[Si](C)(C)C(C)(C)C)C3(OS(=O)(=O)C=C3N)C2O[Si](C)(C)C(C)(C)C)c(=O)n(CCCNC(=O)[C@@H]2CCCN2C(=O)[C@@H](N)CCCCN)c1=O (stereo partly specified) | inactive |
| Cc1cn(C2OC(CO[Si](C)(C)C(C)(C)C)C3(OS(=O)(=O)C=C3N)C2O[Si](C)(C)C(C)(C)C)c(=O)n(CCCNC(=O)[C@@H]2CCCN2C(=O)[C@H](C)N)c1=O (stereo partly specified) | inactive |
